# APJ antag – antagonists of human apelin receptor APJ, primary screen, CHO-K1 cells, beta-arrestin complementation, luminescence; AID 2521, 2010; 0.32% of 330,000 active; inhibition, % at 20 µM; P35414;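 active means inhibition above about 40% at 20 µM, limit read from the data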;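 further: cells challenged with 10 nM apelin-13 agonist together with compound; plate controls were apelin-13 plus DMSO wells for no effect and DMSO wells lacking apelin-13 for full effect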
# Target sequence (P35414 whole entry, looked up): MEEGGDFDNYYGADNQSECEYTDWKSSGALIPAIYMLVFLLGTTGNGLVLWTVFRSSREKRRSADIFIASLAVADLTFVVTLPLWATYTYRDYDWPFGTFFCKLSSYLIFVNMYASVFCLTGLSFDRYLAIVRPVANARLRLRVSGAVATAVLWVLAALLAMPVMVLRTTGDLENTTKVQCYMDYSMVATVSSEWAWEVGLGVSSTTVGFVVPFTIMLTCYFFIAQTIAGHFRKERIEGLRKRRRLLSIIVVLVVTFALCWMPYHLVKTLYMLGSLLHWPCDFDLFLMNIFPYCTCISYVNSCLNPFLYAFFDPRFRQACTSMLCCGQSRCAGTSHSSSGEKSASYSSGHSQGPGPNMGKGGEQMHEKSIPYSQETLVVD
# CXCR6 block – CXCR6 receptor inhibitors, primary screen, cell-based, beta-arrestin, luminescence, CHO-K1 PathHunter, 1536-well | 0.36% of 360,000 active | AID 602244, 2012 | inhibition, % at 20 µM | C-X-C chemokine receptor type 6 (Homo sapiens), O00574; in the data active means inhibition above about 34%, passing the limit was not always enough;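 further: antagonist mode with CXCL16 agonist at 10 nM final; 0% = 10 nM CXCL16 with DMSO and 100% = unstimulated wells without agonist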
# CCR6 antag – CCR6 receptor antagonists, primary screen, cell-based, CHO-K1, luminescence, beta-arrestin, uHTS; 0.49% of 340,000 active; inhibition, % at 20 µM; CHO-K1 CCR6 PathHunter beta-arrestin, CCL20-stimulated;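 active means compounds whose inhibition of the agonist-driven luminescence signal at 20 µM reaches about 50%, limit read from the data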;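 further: cells stimulated with CCL20 at 14 nM final; plate controls were DMSO with CCL20 for no effect and DMSO without agonist for full effect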
# EBI2 block – EBI2 receptor antagonists, beta-arrestin recruitment, primary screen, cell-based, luminescence, 7a,25-OHC stimulation, uHTS; 0.81% of 360,000 active; 7a,25-OHC stimulated; AID 651636, 2012; inhibition, % at 5 µM; in the data active means inhibition above about 38%;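 further: enzyme fragment complementation signal reports receptor beta-arrestin coupling in cells; 0% = agonist plus DMSO wells and 100% = wells without agonist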
# APJ agonist – agonists of human apelin receptor APJ, primary screen, CHO-K1 cells, PathHunter beta-arrestin, luminescence; 0% DMSO wells, 100% apelin; activation, % at 20 µM; 0.11% of 330,000 active;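 active means activation more than six SD over the plate average, tested at 20 µM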;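 further: 0% = DMSO alone and 100% = apelin-13 at 10 nM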
#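 Test system: CHO-K1 APJ beta-arrestin complementation cell line. Amount: cell density 1000 per well. Controls: DMSO negative, 10 nM Apelin-13 positive. Signal: luminescent beta-gal fragment complementation, chemiluminescent substrate. Read-out basis: agonist-driven arrestin binding to APJ. Timing: compound stimulation 90 min at 25 °C, detection 60 min.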
# APJ ag conf – agonists of human apelin receptor APJ, confirmation, cell-based, single concentration, CHO-K1, beta-arrestin, luminescence; shares compounds with APJ agonist; CHO-K1 APJ PathHunter beta-arrestin; activation, % at 20 µM; 10% of 310 active; AID 2764, 2010;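 active means activation above 40%, taking the highest of four retests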;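 further: plate controls were DMSO wells for no effect and apelin-13 at 10 nM for full effect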
# Numbers without * were called inactive; . = not tested or not shown. Compounds with a hit are over-represented: about 1.5% of the library has one in this group of screens.
SMILES,APJ antag,CXCR6 block,CCR6 antag,EBI2 block,APJ agonist,others
CCCn1c(=O)c(C(=O)Nc2c(C)n(C)n(-c3ccccc3)c2=O)c(O)c2ccccc21,-12,9,-11,-3,26*,APJ ag conf=19
COc1cc2c(cc1OC)C(c1ccccc1)NC(C)(C)C2 (stereo unspecified),3,-4,7,-8,-2,
CC(C)(C)C(=O)Nc1cccc(OC(F)(F)C(F)Cl)c1 (stereo unspecified),-10,-6,-8,-1,0,
Cc1nn(Cc2ccccc2)c(C)c1NC(=O)CSc1nc2sc3c(c2c(=O)n1C)CCC3,-73,.,-102,.,29*,APJ ag conf=40*
FC(F)(F)c1cccc(CON=C2CCN(c3ncc(C(F)(F)F)cc3Cl)CC2)c1,-12,-2,29,14,-4,
O=S1(=O)Cc2cc3ccccc3cc2C1,3,0,8,-6,-3,
O=C(Nc1nc(-c2cccs2)cs1)c1ccc(S(=O)(=O)N2CCCC2)cc1,23,-1,21,43,-4,
CCCCNc1c(-c2cccc(-c3ccc(OC)cc3)c2)nc2ccc(C)cn12,-26,-11,-3,-95,52*,APJ ag conf=15
CCOC(=O)C1CCN(C(=O)C2CCN(S(=O)(=O)c3cc(Cl)ccc3OCC)CC2)CC1,-13,2,8,-1,-6,
CC(C)C(=O)N1CCN(c2ccc(NC(=O)COc3ccccc3[N+](=O)[O-])cc2)CC1,-21,-5,-6,-15,16*,APJ ag conf=54*
Cn1c(N2CCOCC2)c(/C=N/OC(=O)c2ccc(F)cc2)c2ccccc21,-48,-6,1,0,17*,APJ ag conf=39
O=C1Nc2ccc(Br)cc2/C1=C/C1CC=CCC1 (stereo unspecified),20,5,4,7,0,
Cc1ccc(-c2ccc(/C=C3\C(=O)ON=C3c3ccccc3)o2)c([N+](=O)[O-])c1,-7,25,62*,-1,16*,APJ ag conf=25
N/C(=N\OC(=O)c1cc(Br)ccc1Cl)c1cccnc1,-105,-18,-16,-21,11*,APJ ag conf=28
Cn1c(NCc2c[nH]c3ccccc23)nc2ccccc21,-14,-9,-11,-37,22*,APJ ag conf=25
CC1=NNC(=O)/C1=C\c1cn(-c2ccccc2)nc1-c1cccs1,-7,1,46,68*,26*,APJ ag conf=7
COc1ccc(OCC(=O)Nc2ccc3c(c2)nc(CCn2ccccc2=O)n3C)cc1,12,1,11,5,0,
O=C(Cn1ncc2c([nH]c3ccccc32)c1=O)Nc1ccc(CN2CCCCC2)cc1,-13,-7,5,-9,91*,APJ ag conf=0
Cc1ccc(/C=N/NC(=O)CSc2nnc(-c3ccccc3)n2-c2ccc(Cl)cc2)o1,-85,-11,-20,-17,14*,APJ ag conf=43*
CC(CCc1ccccc1)NC(=S)NC(=O)c1ccco1 (stereo unspecified),0,12,0,1,-3,
C#CCOCCOCCOCCNc1nc(N2CCN(C(=O)CCCCCCCCCCNC(=O)[C@H]([C@@H](C)CC)n3cc(CCCCCN)nn3)CC2)nc(N2CCN(C(=O)CCCCCCCCCCNC(=O)[C@H]([C@@H](C)CC)n3cc(CCCCN=C(N)N)nn3)CC2)n1,14,10,.,4,51*,APJ ag conf=31
CCC(=O)NC(Nc1sc2c(c1C(=O)OC)CCC2)C(Cl)(Cl)Cl (stereo unspecified),-1,-4,2,24,-2,
COc1ccc(-c2ncncc2-c2ccc(OC)c(OC)c2)c(O)c1,9,1,-3,2,-1,
COC(=O)C1=C(CN2CCc3ccccc32)NC(=O)NC1c1cc(C)ccc1C (stereo unspecified),-17,9,-7,-20,39*,APJ ag conf=11
Cc1ccc(NC(=O)CSc2nc3ccc(Nc4nc(N5CCOCC5)nc(N5CCOCC5)n4)cc3s2)cc1,-5,8,0,25,3,
SMILES,APJ antag,CXCR6 block,CCR6 antag,EBI2 block,APJ agonist,others
COC(=O)C[C@H]1CC[C@H](NC(=O)c2ccc(F)cc2)[C@@H](CO)O1,.,.,.,-4,.,
COc1ccc(N2CC(C(=O)NC3CCSC3=O)CC2=O)cc1 (stereo unspecified),6,4,8,2,-2,
CCOc1ccc(S(=O)(=O)n2nc(C)c(S(=O)(=O)N3CCOCC3)c2C)cc1,7,5,13,-4,-2,
COc1cc(/C=N/NC(N)=S)cc(Br)c1OCc1ccccc1F,-1,0,31,34,-3,
CC(C)(C)OC(=O)NCCCCCNC(=O)c1nc[nH]c1C(=O)NCc1ccc(CNC(=O)OC(C)(C)C)cc1,-22,-26,-7,-39,12*,APJ ag conf=9
COc1ccc(/C(N)=N/OC(=O)c2cccc([N+](=O)[O-])c2C)cc1,-81,-19,-17,12,18*,APJ ag conf=18
CCCCCCc1cc2cc(-c3nnc(-c4ccccc4O)o3)c(=O)oc2cc1O,-75,-41,-59,-32,25*,APJ ag conf=52*
COc1ccccc1N=c1c2c([N+](=O)[O-])cc([N+](=O)[O-])cc2n(O)n1-c1ccccc1OC,-22,.,.,.,15*,APJ ag conf=17
Cc1cc(C(=O)Nc2cc(S(C)(=O)=O)ccc2Cl)c(C)o1,-3,-1,6,-1,-6,
COc1cc(/C=N/Nc2nc(-c3ccc(S(=O)(=O)N(C)C)cc3)cs2)ccc1O,-70,-18,-17,10,21*,APJ ag conf=32
O=C(OCC(=O)N1CCCC1=O)c1cc2ccccc2o1,-4,-3,-2,-8,16*,APJ ag conf=14
Clc1ccc(CN2CCc3c([nH]c4ccccc34)C2)cc1Cl,-14,-3,14,16,85*,APJ ag conf=3
O=C(CCN1C(=O)c2cccc3cccc(c23)C1=O)N1CCOCC1,-7,3,5,-1,0,
CSc1ncccc1C(=O)N1CCN(S(=O)(=O)c2ccc(F)cc2)CC1,3,5,1,-3,-2,
COc1ccc(-c2nn(-c3ccccc3)cc2/C=C/C(=O)N2CCN(c3ccccn3)CC2)cc1,18,37,37,27,-5,
CCOC(=O)c1c(C)[nH]c(C(=O)OCC(=O)Nc2sccc2C(N)=O)c1C,-46,-11,-46,-33,32*,APJ ag conf=16
COc1ccc(/C=N/N(C(C)=O)c2nc(-c3ccc(C)cc3)cs2)cc1,-35,2,9,-4,50*,APJ ag conf=14
CCN(CC)c1ccc(S(=O)(=O)N2CCCCC2)cc1NC(=O)CN1C(=O)NC2(CCCC2)C1=O,19,13,27,-4,-3,
Cc1cc(NS(=O)(=O)c2ccc(NC(=O)c3ccc(Cl)cc3Cl)cc2)no1,0,-4,2,2,4,
COc1cccc(N2CCN(c3ncnc4c3cnn4-c3ccc(C)cc3C)CC2)c1,-58,-4,-7,-74,16*,APJ ag conf=34
COc1ccc(CCN2CCC(Nc3nc4ccccc4n3Cc3ccc(F)cc3)CC2)cc1,18,1,4,-2,32*,APJ ag conf=17

# Assay outcomes as filed in PubChem.
